According to ChEMBL document CHEMBL3352437, “Novel 3,5-bis(arylidene)-4-oxo-1-piperidinyl dimers: structure-activity relationships and potent antileukemic and antilymphoma cytotoxicity” (Eur J Med Chem, 2014):

What was measured:
[1] = Cytotoxicity against human SupT1 cells assessed as dead cells at 1 uM after 24 hrs; format: functional, SUP-T1
Procedure, shortened: (§1)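 Dienones added as DMSO solutions to cells in RPMI medium and incubated 24 h at 37°C. Cytotoxicity was scored as cell-membrane disruption by propidium iodide staining and expressed as percentage of dead cells, averaged over three independent experiments.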

[2] = Cytotoxicity against human HuT-102 cells assessed as dead cells at 1 uM after 24 hrs; format: functional; procedure, shortened: as §1
[3] = Cytotoxicity against human MOLT3 cells assessed as dead cells at 1 uM after 24 hrs; format: functional, MOLT-3; procedure, shortened: as §1
EL4 = test: Cytotoxicity against mouse EL4 cells assessed as dead cells at 1 uM after 24 hrs; format: functional; procedure, shortened: as §1
[4] = Cytotoxicity against human NALM6 cells assessed as dead cells at 1 uM after 24 hrs; format: functional, NALM-6; procedure, shortened: as §1
Raji = test: Cytotoxicity against human Raji cells assessed as dead cells at 1 uM after 24 hrs; format: functional; procedure, shortened: as §1
Ramos = test: Cytotoxicity against human Ramos cells assessed as dead cells at 1 uM after 24 hrs; format: functional; procedure, shortened: as §1
BJAB = test: Cytotoxicity against human BJAB cells assessed as dead cells at 1 uM after 24 hrs; format: functional; procedure, shortened: as §1
YT = test: Cytotoxicity against human YT cells assessed as dead cells at 1 uM after 24 hrs; format: functional; procedure, shortened: as §1
MCF7 = test: Cytotoxicity against human MCF7 cells assessed as dead cells at 1 uM after 24 hrs; format: functional; procedure, shortened: as §1
[5] = Cytotoxicity against human MDA231 cells assessed as dead cells at 1 uM after 24 hrs; format: functional, MDA-MB-231; procedure, shortened: as §1
HCC70 = test: Cytotoxicity against human HCC70 cells assessed as dead cells at 1 uM after 24 hrs; format: functional; procedure, shortened: as §1
[6] = Cytotoxicity against human MCF10A cells assessed as dead cells at 1 uM after 24 hrs; format: cell-based; conditions: mcf-10a
Procedure, shortened: (§2)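 Compounds added from DMSO solutions to cells in medium (RPMI; DMEM for Hs-27 fibroblasts) and incubated 24 h at 37°C. Membrane disruption scored by propidium iodide uptake. Result is percentage of dead cells, average of three independent experiments.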

DU-145 = test: Cytotoxicity against human DU145 cells assessed as dead cells at 1 uM after 24 hrs; format: functional; procedure, shortened: as §1
[7] = Cytotoxicity against human 22Rvl cells assessed as dead cells at 1 uM after 24 hrs; format: functional; procedure, shortened: as §1
LAPC4 = test: Cytotoxicity against human LAPC4 cells assessed as dead cells at 1 uM after 24 hrs; format: functional; procedure, shortened: as §1
HS27 = test: Cytotoxicity against human HS27 cells assessed as dead cells at 1 uM after 24 hrs; format: cell-based; conditions: hs27, 24 h; procedure, shortened: as §2
[8] = Antiproliferative activity against human Molt4/C8 cells after 72 hrs by coulter counting analysis; format: functional, cell-based; conditions: MOLT-4, 72 h
Procedure, shortened: (§3)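 Cells exposed to a range of concentrations in RPMI 1640 at 37°C for 72 h. Surviving cells counted by Coulter counter. IC50 taken from concentration-response curves, mean ± SD of at least three independent experiments.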

CCRF-CEM [9] = test: Antiproliferative activity against human CEM cells after 72 hrs by coulter counting analysis; format: functional, cell-based; procedure, shortened: as §3
HeLa = test: Antiproliferative activity against human HeLa cells after 72 hrs by coulter counting analysis; format: functional, cell-based; procedure, shortened: as §3
L1210 = test: Antiproliferative activity against mouse L1210 cells after 72 hrs by coulter counting analysis; format: functional, cell-based; conditions: L1210, 72 h
Jurkat = test: Cytotoxicity against human Jurkat cells assessed as dead cells at 1 uM after 24 hrs; format: functional; procedure, shortened: as §1
CCRF-CEM [10] = test: Cytotoxicity against human CEM cells assessed as dead cells at 1 uM after 24 hrs; format: functional; procedure, shortened: as §1
[11] = Cytotoxicity against human NCI60 cells assessed as inhibition of tumor growth after 24 hrs; format: functional, cell-based; conditions: NCI60, 24 h
[12] = Cytotoxicity against human HCT15 cells assessed as inhibition of tumor growth after 24 hrs; format: functional, cell-based; conditions: HCT-15, 24 h
[13] = Antileukemic activity against human RPMI8226 cells assessed as inhibition of tumor growth after 24 hrs; format: functional, cell-based; conditions: rpmi-8226
SR = test: Antileukemic activity against human SR cells assessed as inhibition of tumor growth after 24 hrs; format: functional, cell-based
COLO 205 = test: Cytotoxicity against human COLO205 cells assessed as inhibition of tumor growth after 24 hrs; format: functional, cell-based; conditions: COLO 205, 24 h
HCC 2998 = test: Cytotoxicity against human HCC2998 cells assessed as inhibition of tumor growth after 24 hrs; format: functional, cell-based; conditions: HCC 2998, 24 h
KM12 = test: Cytotoxicity against human KM12 cells assessed as inhibition of tumor growth after 24 hrs; format: functional, cell-based; conditions: KM12, 24 h
SW-620 = test: Cytotoxicity against human SW620 cells assessed as inhibition of tumor growth after 24 hrs; format: functional, cell-based; conditions: SW-620, 24 h
HL-60(TB) = test: Antileukemic activity against human HL-60(TB) cells assessed as inhibition of tumor growth after 24 hrs; format: functional, cell-based; conditions: HL-60, 24 h
K562 = test: Antileukemic activity against human K562 cells assessed as inhibition of tumor growth after 24 hrs; format: functional, cell-based; conditions: K562, 24 h

Structure (SMILES) | IC50 [8] | IC50 (CCRF-CEM [9]) | IC50 (HeLa) | IC50 (L1210) | IC50 [11] | IC50 [12] | IC50 [13] | IC50 (SR) | IC50 (COLO 205) | IC50 (HCC 2998) | IC50 (KM12) | IC50 (SW-620) | IC50 (HL-60(TB)) | IC50 (K562) | further results
O=C1/C(=C\c2ccc(F)cc2)CN(C(=O)CC(=O)N2C/C(=C\c3ccc(F)cc3)C(=O)/C(=C/c3ccc(F)cc3)C2)C/C1=C\c1ccc(F)cc1 | 1580 nM | 2750 nM | 5610 nM | 11000 nM |  |  |  |  |  |  |  |  |  |  | Activity [1]: 24.9%; Activity [2]: 58.5%; Activity [3]: 2.6%; Activity (EL4): 47.7%; Activity [4]: 51.9%; Activity (Raji): 35.3%; Activity (Ramos): 78.6%; Activity (BJAB): 61.2%; Activity (YT): 19.2%; Activity (MCF7): 0.2%; Activity [5]: 0.4%; Activity (HCC70): 3.1%; Activity [6]: 7%; Activity (DU-145): 38.4%; Activity [7]: 18.8%; Activity (LAPC4): 11.1%; Activity (HS27): 0.3%; Activity (Jurkat): 87.1%; Activity (CCRF-CEM [10]): 92.4%
O=C1/C(=C/c2ccccc2)CN(C(=O)C(=O)N2C/C(=C\c3ccccc3)C(=O)/C(=C/c3ccccc3)C2)C/C1=C\c1ccccc1 | 462 nM | 750 nM | 1000 nM | 4460 nM | 310 nM | 300 nM | 30 nM | 20 nM |  |  |  |  |  |  | 
O=C1/C(=C\c2ccc(O)cc2)CN(C(=O)CC(=O)N2C/C(=C\c3ccc(O)cc3)C(=O)/C(=C/c3ccc(O)cc3)C2)C/C1=C\c1ccc(O)cc1 |  |  |  |  | 1660 nM | 1170 nM | 350 nM | 460 nM | 1660 nM | 1740 nM | 690 nM | 760 nM | 1740 nM | 530 nM | 
O=C1/C(=C\c2ccccc2)CN(CCCN2C/C(=C\c3ccccc3)C(=O)/C(=C/c3ccccc3)C2)C/C1=C\c1ccccc1 | 1450 nM | 2520 nM | 5540 nM | 2980 nM | 190 nM | 200 nM | 40 nM | 40 nM | 190 nM | 180 nM | 160 nM | 60 nM | 250 nM | 40 nM | Activity [1]: 21.2%; Activity [2]: 10%; Activity [3]: 27.4%; Activity (EL4): 65.3%; Activity [4]: 49.2%; Activity (Raji): 31.9%; Activity (Ramos): 82.1%; Activity (BJAB): 39.4%; Activity (YT): 6.6%; Activity (MCF7): 43.5%; Activity [5]: 20.1%; Activity (HCC70): 4.3%; Activity [6]: 19.4%; Activity [7]: 1.7%; Activity (LAPC4): 5.7%; Activity (HS27): 2.9%; Activity (Jurkat): 76.3%; Activity (CCRF-CEM [10]): 64.5%
COc1ccc(/C=C2/CN(C(=O)CC(=O)N3C/C(=C\c4ccc(OC)cc4)C(=O)/C(=C/c4ccc(OC)cc4)C3)C/C(=C\c3ccc(OC)cc3)C2=O)cc1 | 449000 nM | 369000 nM | 219000 nM | > 500000 nM |  |  |  |  |  |  |  |  |  |  | 
O=c1[nH]cc(F)c(=O)[nH]1 [FLUOROURACIL] |  |  |  |  | 29500 nM |  | 3550 nM |  |  |  |  |  |  |  | 
N[C@@H](Cc1ccc(N(CCCl)CCCl)cc1)C(=O)O [MELPHALAN] | 2810 nM | 1440 nM | 1700 nM | 4850 nM | 19100 nM |  | 28200 nM | 3240 nM | 32400 nM | 52500 nM | 57500 nM | 26900 nM | 380 nM | 195000 nM | 
Cc1ccc(/C=C2\CN(C(=O)C(=O)N3C/C(=C\c4ccc(C)cc4)C(=O)/C(=C/c4ccc(C)cc4)C3)C/C(=C\c3ccc(C)cc3)C2=O)cc1 | 1660 nM | 7720 nM | 3790 nM | 9090 nM |  |  |  |  |  |  |  |  |  |  | Activity [1]: 18.8%; Activity [2]: 13.9%; Activity [3]: 0.8%; Activity (EL4): 43.5%; Activity [4]: 59.5%; Activity (Raji): 41.5%; Activity (Ramos): 84.4%; Activity (BJAB): 41.5%; Activity (YT): 20.1%; Activity (MCF7): 0%; Activity [5]: 9.3%; Activity (HCC70): 11.9%; Activity [6]: 9.3%; Activity (DU-145): 26%; Activity [7]: 16.2%; Activity (LAPC4): 2.4%; Activity (HS27): 12%; Activity (Jurkat): 80.7%; Activity (CCRF-CEM [10]): 68.4%
CN(C)c1ccc(/C=C2\CN(C(=O)C(=O)N3C/C(=C\c4ccc(N(C)C)cc4)C(=O)/C(=C/c4ccc(N(C)C)cc4)C3)C/C(=C\c3ccc(N(C)C)cc3)C2=O)cc1 | 437000 nM | 276000 nM | > 500000 nM | 297000 nM |  |  |  |  |  |  |  |  |  |  | 
COc1cc(/C=C/C(=O)CC(=O)/C=C/c2ccc(O)c(OC)c2)ccc1O [CURCUMIN] | 6460 nM | 8160 nM | 21200 nM | 15100 nM |  |  |  |  |  |  |  |  |  |  | 
O=C1/C(=C\c2ccccc2)CN(C(=O)CC(=O)N2C/C(=C\c3ccccc3)C(=O)/C(=C/c3ccccc3)C2)C/C1=C\c1ccccc1 | 73 nM | 201 nM | 910 nM | 1230 nM | 240 nM | 170 nM | 130 nM | 30 nM | 160 nM | 170 nM | 130 nM | 50 nM | 290 nM | 50 nM | 
O=C1/C(=C\c2ccc(Cl)c(Cl)c2)CN(C(=O)CC(=O)N2C/C(=C\c3ccc(Cl)c(Cl)c3)C(=O)/C(=C/c3ccc(Cl)c(Cl)c3)C2)C/C1=C\c1ccc(Cl)c(Cl)c1 | 23500 nM | 49900 nM | 39800 nM | 30400 nM |  |  |  |  |  |  |  |  |  |  | 
